We go through 3 compounds from ChEMBL document CHEMBL1135767, “Synthesis and initial evaluation for in vivo chelation of Pu(IV) of a mixed octadentate spermine-based ligand containing 4-carbamoyl-3-hydroxy-1-methyl-2(1H)-pyridinone and 6-carbamoyl-1-hydroxy-2(1H)-pyridinone” (2002).

Assay [1] deals with Mus musculus. Briefly: Removal of [238Pu] (i.v.) from mice by ligand injected 30 uM/kg intraperitoneally at 1 hr from urine excretia. The format is functional. An outline of the steps: (§1)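 238Pu(IV) citrate given iv to mice; ligand 30 µmol/kg (in 0.14 M NaCl, pH 7.4, volume scaled to body weight) injected ip at 1 h; killed at 24 h. Five mice per cage, excreta pooled per cage, chow from 4 h. Tissue and excreta Pu were counted by liquid scintillation alpha counting and given as %ID normalized to 100% recovery, mean ± SD.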

The subject of assay [2] is Mus musculus. Briefly: Removal of [238Pu] (i.v.) from mice by ligand injected 30 uM/kg ip at 1 hr and orally at 3 min after iv injection from kidneys. The assay is classed as functional, Kidney. An outline of the steps: (§2)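 Kidney Pu (%ID) at 24 h after iv 238Pu(IV) citrate was measured in mice given ligand 30 µmol/kg by one of two routes: ip at 1 h, or by gastric tube at 3 min to 16 h-fasted or normally fed mice. Kidneys were alpha-counted by liquid scintillation, and data were normalized to 100% recovery.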

In assay [3] the test system is Mus musculus. Briefly: Removal of [238Pu] (i.v.) from mice by ligand injected 30 uM/kg intraperitoneally at 1 hr from soft tissue. The assay is classed as functional. An outline of the steps: as §1
For assay [4], the system named is Mus musculus. Briefly: Removal of [238Pu] (i.v.) from mice by ligand injected 30 uM/kg orally at 3 min normally fed after iv injection from kidneys. The assay is classed as functional, Kidney. An outline of the steps: (§3)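 Normally fed mice got iv 238Pu(IV) citrate, then ligand 30 µmol/kg by gastric tube at 3 min, in 0.14 M NaCl pH 7.4 with weight-adjusted volume. The mice were killed at 24 h, with five per cage and excreta pooled per cage. Pu was counted by liquid scintillation alpha counting and reported as %ID normalized to 100% recovery.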

In assay [5] the test system is Mus musculus. In words: Removal of [238Pu] (i.v.) from mice by ligand injected 30 uM/kg orally at 3 min normally fed after iv injection from whole body. The assay is classed as functional. An outline of the steps: as §3
In assay [6] the test system is Mus musculus. Briefly: Removal of [238Pu] (i.v.) from mice by ligand injected 30 umol/kg intraperitoneally at 1 hr from skeleton. The format is functional. An outline of the steps: as §1
Assay [7] deals with Mus musculus. In words: Removal of [238Pu] (i.v.) from mice by ligand injected 30 uM/kg intraperitoneally at 1 hr from skeleton. The format is functional. An outline of the steps:
as §1

In assay [8] the test system is Mus musculus. Briefly: Removal of [238Pu] (i.v.) from mice by ligand injected 30 uM/kg orally at 3 min fasted after iv injection from whole body. The assay is classed as functional. An outline of the steps:
(§4)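 Mice fasted 16 h got iv 238Pu(IV) citrate, then ligand 30 µmol/kg by gastric tube at 3 min (HOPO in 0.14 M NaCl, pH 7.4; weight-adjusted volume). Chow was given at 4 h and the mice were killed at 24 h. Tissues and pooled per-cage excreta were liquid-scintillation alpha-counted and expressed as %ID normalized to 100% recovery.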

Assay [9] deals with Mus musculus. Briefly: Removal of [238Pu] (i.v.) from mice by ligand injected 30 uM/kg intraperitoneally at 1 hr from whole body. The format is functional. An outline of the steps:
as §1

Assay [10] concerns Mus musculus. In words: Removal of [238Pu] (i.v.) from mice by ligand injected 30 uM/kg intraperitoneally at 1 hr from liver tissue. The format is functional. The method, boiled down: as §1
Assay [11] relates to Mus musculus. Briefly: Removal of [238Pu] (i.v.) from mice by ligand injected 30 uM/kg intraperitoneally at 1 hr from kidneys. The format is functional, Kidney. An outline of the steps: as §1
The test system of assay [12] is Mus musculus. In words: Removal of [238Pu] (i.v.) from mice by ligand injected 30 uM/kg orally at 3 min fasted after iv injection from feces and GI contents. The format is functional. The method, boiled down: as §4
For assay [13], the system named is Mus musculus. Briefly: Removal of [238Pu] (i.v.) from mice by ligand injected 30 uM/kg orally at 3 min normally fed after iv injection from soft tissue. The assay is classed as functional. The method, boiled down: as §3
Assay [14] deals with Mus musculus. Briefly: Removal of [238Pu] (i.v.) from mice by ligand injected 30 uM/kg orally at 3 min fasted after iv injection from skeleton. The assay is classed as functional. The method, boiled down: as §4
The subject of assay [15] is Mus musculus. In words: Removal of [238Pu] (i.v.) from mice by ligand injected 30 uM/kg orally at 3 min fasted after iv injection from urine excretia. The format is functional. An outline of the steps: as §4
In assay [16] the test system is Mus musculus. Briefly: Removal of [238Pu] (i.v.) from mice by ligand injected 30 uM/kg orally at 3 min fasted after iv injection from liver tissue. The assay is classed as functional. The method, boiled down:
as §4

For assay [17], the system named is Mus musculus. Briefly: Removal of [238Pu] (i.v.) from mice by ligand injected 30 uM/kg orally at 3 min normally fed after iv injection from liver tissue. The format is functional. An outline of the steps:
as §3

Assay [18] concerns Mus musculus. Briefly: Removal of [238Pu] (i.v.) from mice by ligand injected 30 uM/kg orally at 3 min fasted after iv injection from soft tissue. The format is functional. The method, boiled down: as §4
Assay [19] has as its system Mus musculus. In words: Removal of [238Pu] (i.v.) from mice by ligand injected 30 uM/kg orally at 3 min normally fed after iv injection from feces and GI contents. The format is functional. The method, boiled down: as §3
Assay [20] relates to Mus musculus. Briefly: Removal of [238Pu] (i.v.) from mice by ligand injected 30 uM/kg at 3 min normally fed after iv injection from urine excretia. The format is functional. An outline of the steps:
as §3

The test system of assay [21] is Mus musculus. In words: Removal of [238Pu] (i.v.) from mice by ligand injected orally at 3 min normally fed after iv injection from skeleton. The assay is classed as functional. An outline of the steps: as §3
Assay [22] relates to Mus musculus. In words: Removal of [238Pu] (i.v.) from mice by ligand injected 30 uM/kg ip at 1 hr from feces and GI contents. The assay is classed as functional. The method, boiled down: (§5)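 Mice received iv 238Pu(IV) citrate, then ip ligand (30 µmol/kg, 0.14 M NaCl pH 7.4) at 1 h. Feces plus GI contents were collected to 24 h kill, pooled per five-mouse cage and alpha-counted by liquid scintillation. Values are %ID normalized to total recovery. SD applies only to multiply replicated groups.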

Assay [23] relates to Mus musculus. Briefly: Removal of [238Pu] (i.v.) from mice by ligand injected 30 uM/Kg ip at 1 hr and orally at 3 min after iv injection from kidneys. The assay is classed as functional, Kidney. The method, boiled down: as §2
Assay [24] concerns Mus musculus. In words: Removal of [238Pu] (i.v.) from mice by ligand injected 30 uM/Kg intraperitoneally at 1 hr from liver tissue. The format is functional. An outline of the steps:
as §1

Assay [25] concerns Mus musculus. Briefly: Removal of [238Pu] (i.v.) from mice by ligand injected 30 uM/Kg orally at 3 min fasted after iv injection from skeleton. The assay is classed as functional. An outline of the steps: as §4
Assay [26] has as its system Mus musculus. In words: Removal of [238Pu] (i.v.) from mice by ligand injected 30 uM/Kg ip at 1 hr from feces and GI contents. The format is functional. The method, boiled down: as §5
In assay [27] the test system is Mus musculus. Briefly: Removal of [238Pu] (i.v.) from mice by ligand injected 30 uM/Kg intraperitoneally at 1 hr from kidneys. The format is functional, Kidney. An outline of the steps:
as §1

Assay [28] has as its system Mus musculus. Briefly: Removal of [238Pu] (i.v.) from mice by ligand injected 30 uM/Kg orally at 3 min fasted after iv injection from liver tissue. The format is functional. An outline of the steps: as §4
The subject of assay [29] is Mus musculus. Briefly: Removal of [238Pu] (i.v.) from mice by ligand injected 30 uM/Kg intraperitoneally at 1 hr from whole body. The format is functional. An outline of the steps: as §1
Assay [30] relates to Mus musculus. Briefly: Removal of [238Pu] (i.v.) from mice by ligand injected 30 uM/Kg orally at 3 min fasted after iv injection from whole body. The assay is classed as functional. The method, boiled down:
as §4

The subject of assay [31] is Mus musculus. In words: Removal of [238Pu] (i.v.) from mice by ligand injected 30 uM/Kg orally at 3 min fasted after iv injection from urine excretia. The format is functional. The method, boiled down:
as §4

Assay [32] relates to Mus musculus. Briefly: Removal of [238Pu] (i.v.) from mice by ligand injected 30 uM/Kg intraperitoneally at 1 hr from urine excretia. The assay is classed as functional. The method, boiled down:
as §1

Assay [33] relates to Mus musculus. In words: Removal of [238Pu] (i.v.) from mice by ligand injected 30 uM/Kg intraperitoneally at 1 hr from skeleton. The assay is classed as functional. An outline of the steps: as §1
In assay [34] the test system is Mus musculus. Briefly: Removal of [238Pu] (i.v.) from mice by ligand injected 30 uM/Kg orally at 3 min fasted after iv injection from soft tissue. The assay is classed as functional. An outline of the steps: as §4
The subject of assay [35] is Mus musculus. Briefly: Removal of [238Pu] (i.v.) from mice by ligand injected 30 uM/Kg intraperitoneally at 1 hr from soft tissue. The format is functional. The method, boiled down:
as §1

Assay [36] has as its system Mus musculus. In words: Removal of [238Pu] (i.v.) from mice by ligand injected 30 uM/Kg orally at 3 min fasted after iv injection from feces and GI contents. The format is functional. An outline of the steps: as §4

Values joined by “and” are separate entries in the source; they are usually repeats but may differ in a detail not shown here. Identical values can stand only once.

Take `O=C(NCCCN(CCCCN(CCCNC(=O)c1cccc(=O)n1O)C(=O)c1cccc(=O)n1O)C(=O)c1cccc(=O)n1O)c1cccc(=O)n1O`: the ID is 25% and 21% in the assay on Mus musculus [1]; 0.1% in the assay with Mus musculus [2]; 1.6% and 0.8% in the assay on Mus musculus [3]; 0.2% with Mus musculus [4]; 16% with Mus musculus [5]; 7.5% in the assay with Mus musculus [6]. For the same compound, the ID in the assay on Mus musculus [7] is 8%; in the assay with Mus musculus [8], 24% and 14%; in the assay with Mus musculus [9] it was 18% and 14%; in the assay on Mus musculus [10] it was 8.9% and 5.4%; in the assay with Mus musculus [11] it was 0.2% and 0.1%; with Mus musculus [12] it was 51% and 60%. In addition, the ID was 1.5% with Mus musculus [13]; 12% and 8% in the assay with Mus musculus [14]; 26% in the assay on Mus musculus [15]; 11% and 4.2% in the assay on Mus musculus [16]; 5.9% in the assay with Mus musculus [17]; 1.3% and 1.1% in the assay on Mus musculus [18]. Besides, the ID is 57% in the assay on Mus musculus [19]; 27% with Mus musculus [20]; 8.8% in the assay on Mus musculus [21]; 57% and 65% with Mus musculus [22].

In the case of `O=C([O-])CN(CCN(CC(=O)[O-])CC(=O)[O-])CCN(CC(=O)[O-])CC(=O)[O-].[Ca+2].[Na+].[Na+].[Na+]` [PENTETATE CALCIUM TRISODIUM], the ID in the assay with Mus musculus [23] is reported as 0.7%; with Mus musculus [24], 19%; with Mus musculus [25], 40%; in the assay on Mus musculus [26], 8.4%; with Mus musculus [27], 1.2%; in the assay on Mus musculus [28], 33%. In addition, the ID was 37% in the assay on Mus musculus [29]; 79% with Mus musculus [30]; 15% with Mus musculus [31]; 55% with Mus musculus [32]; 14% in the assay with Mus musculus [33]; 5.1% in the assay on Mus musculus [34]. The ID in the assay on Mus musculus [35] was 2.9%; in the assay with Mus musculus [36], 6.5%.

In the case of `Cn1ccc(C(=O)NCCCN(CCCCN(CCCNC(=O)c2ccn(C)c(=O)c2O)C(=O)c2cccc(=O)n2O)C(=O)c2cccc(=O)n2O)c(O)c1=O`, the ID is on record as 27% in the assay with Mus musculus [1]; 0.09% with Mus musculus [2]; 1% with Mus musculus [3]; 0.1% in the assay with Mus musculus [4]; 11% with Mus musculus [5]; 9.1% in the assay with Mus musculus [7]. In addition, the ID in the assay on Mus musculus [8] was 11%; in the assay on Mus musculus [9], 22%; in the assay with Mus musculus [10] it was 11%; with Mus musculus [11], 0.2%; in the assay with Mus musculus [12] it was 61%; with Mus musculus [13] it was 0.9%. The ID with Mus musculus [14] was 7.8%; in the assay with Mus musculus [15], 28%; in the assay on Mus musculus [16], 2.2%; in the assay on Mus musculus [17] it was 2.4%; in the assay on Mus musculus [18], 0.8%; with Mus musculus [19] it was 58%. Further, the ID was determined as 31% in the assay on Mus musculus [20], 7.4% in the assay with Mus musculus [21] and 51% with Mus musculus [22].
